Source: article PMC3291815 (Circulation Research, 2011)
Like-named read-outs stand apart in the source and are kept apart here. One block for each molecule: values may come before it. Positions of bridges follow the written chain, without caps; N, C: chain ends. No end group written: not given here.

T1: CD40L-Mac-1 I-domain interaction (Homo sapiens, UniProt P29965)
T1 sequence (P29965 108-261): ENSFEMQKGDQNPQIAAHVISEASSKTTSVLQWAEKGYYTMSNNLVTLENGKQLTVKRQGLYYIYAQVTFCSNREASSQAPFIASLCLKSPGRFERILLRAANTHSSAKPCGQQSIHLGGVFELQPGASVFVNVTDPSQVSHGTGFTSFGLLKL

B1: CD40L (recombinant, His- and c-myc-tag fusion protein, E108 to L261) (ligand)
chain: T1 sequence (P29965 108-261)

What was measured:
[1] = target: T1, CD40L-Mac-1 I-domain interaction; type: binding
How it was run: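 Recombinant CD40L (residues E108–L261, His- and c-myc-tagged) was incubated with immobilized Mac-1 I-domain alongside a range of cyclized peptide or scrambled peptide concentrations. Bound CD40L was detected with anti-c-myc-HRP and TMB substrate by colorimetric read-out. Anti-CD40L (100 μg/ml) and saline served as controls.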

[2] = type: in vivo, C57BL/6J mice; settings: after intraperitoneal injection, FITC-coupled peptide, plasma fluorescence
How it was run: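 C57BL/6J mice received a single intraperitoneal injection of FITC- or TAMRA-labelled cyclized peptide or its scrambled control, at 100 or 200 μg. Plasma samples were collected at set time points, and peptide level was followed by plasma fluorescence.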

[3] = system: Murine fibroblasts over-expressing CD40L; type: cell-based; settings: flow cytometry; not to mock-transfected control cells
[4] = target: T2, Mac-1 I-domain (recombinant, His-tag fusion protein, R115 to S340) (UniProt P11215 131-356); experiment: SPR
T2 sequence (P11215 131-356): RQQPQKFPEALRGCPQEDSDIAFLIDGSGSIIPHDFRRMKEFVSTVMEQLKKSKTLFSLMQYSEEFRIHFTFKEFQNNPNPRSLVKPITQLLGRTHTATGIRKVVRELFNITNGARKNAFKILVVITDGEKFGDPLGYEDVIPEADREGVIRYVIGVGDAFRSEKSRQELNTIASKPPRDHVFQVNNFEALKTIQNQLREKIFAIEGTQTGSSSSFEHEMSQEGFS

[5] = target: T2, Mac-1 I-domain (recombinant, His-tag …); experiment: SPR; remark: listed apart in the source
[6] = target: B1; experiment: dynamic cell adhesion assay

IC50 [1]: 200 to 900 nM
Molecule: EQLKKSKTL [M7]

Binding to Murine fibroblasts over-expressing CD40L [3]: concentration-dependently bound
Molecule: FITC-labeled cM7: cM7 coupled to fluorescein isothiocyanate (CEQLKKSKTLC; disulfide 1-11; also: FITC coupled, site not given here)
Time of highest plasma availability [2]: 30 min

Molecule: B1
Kd [4]: 671 nM | Kd [5]: 214 nM

IC50 [6]: 206 nM
Molecule: CEQLKKSKTLC (disulfide 1-11) [cM7, cyclised version of peptide M7]
